The nature of assay [1]: Antiphotoaging activity in HDF assessed as protection against 6 J/cm'2 UVA-induced reduction of cell survival at 5 uM treated 4 hrs before UVA irradiation measured after 24 hrs by MTT assay relative to control. The assay is classed as functional. The note with it: Homo sapiens, light or radiation study, read-out: Survival. An outline of the steps:
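Normal human dermal fibroblasts (passages 5–10) seeded at 10 000 cells/well, grown overnight, exposed to compound at 5 μM for 4 h, then rinsed and irradiated in PBS with 6 J/cm2 UVA (365 nm lamp, 4.762 mW/cm2), after which medium was restored. After 24 h, MTT added for 2 h at 37 °C; formazan dissolved in DMSO, OD 540 nm. Reported as mean ± SD; three independent experiments, triplicate.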

For assay [2], the system named is HDF. Description: Antiphotoaging activity in HDF assessed as reduction of 6 J/cm'2 UVA-induced ROS production treated 4 hrs before UVA irradiation using DCFH-DA staining by flow cytometry. The assay is classed as functional. The note with it: Homo sapiens. An outline of the steps: (§1)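 Fibroblasts treated 4 h at 5 μM or at various concentrations, then exposed to 6 J/cm2 UVA in PBS (365 nm peak) or sham-irradiated. Loaded with DCFH-DA 10 μM for 30 min at 37 °C. DCF fluorescence read by flow cytometry on FL-1. Three independent experiments.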
Background: In flow cytometry, cells or beads pass a laser one at a time.

The subject of assay [3] is HDF. Description: Effect on MMP-1 mRNA expression in HDF by quantitative RT-PCR analysis. Type of assay: functional. Conditions: Homo sapiens. An outline of the steps:
(§2)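 Fibroblasts treated with compound alone, UVA alone, or both. Total RNA extracted with Trizol; 2 μg reverse-transcribed. SYBR Green real-time qPCR with 0.3 μM each primer and 100 ng cDNA. GAPDH listed among the amplified genes.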

The subject of assay [4] is HDF. Description: Effect on elastin mRNA expression in HDF by quantitative RT-PCR analysis. The assay is classed as functional. Conditions: Homo sapiens. An outline of the steps:
as §2

In assay [5] the test system is HDF. As to the kind of experiment: Effect on senescence-associated-beta-gal expression in HDF using 5-bromo-4-chloro-3-indoyl-beta-galactoside staining by microscopic analysis. The assay is classed as functional. Conditions: Homo sapiens.
In assay [6] the test system is HDF. Description: Effect on TIMP-1 mRNA expression in HDF by quantitative RT-PCR analysis. Type of assay: functional. Conditions: Homo sapiens. An outline of the steps: as §2
For assay [7], the system named is HDF. Description: Antiphotoaging activity in HDF assessed as protection against 6 J/cm'2 UVA-induced reduction of cell proliferation at 1 to 5 uM measured after 24 hrs by irradiation by MTT assay. Type of assay: functional. The note with it: Homo sapiens, TDE = time-dependent effect. An outline of the steps:
(§3)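 Fibroblasts seeded at 10 000 cells/well and left overnight. Pretreated with 0, 1, 2.5 or 5 μM for 2 or 4 h, then given 6 J/cm2 UVA in PBS; medium added back. After 24 h, MTT 2 h at 37 °C, formazan dissolved in DMSO, OD read at 540 nm. Three independent experiments.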
A general note: Formazan colour is commonly taken as a measure of viable cells.

Assay [8] concerns HDF. Description: Antiphotoaging activity in HDF assessed as protection against 6 J/cm'2 UVA-induced increase of MMP-1 mRNA expression treated 4 hrs before UVA irradiation by quantitative RT-PCR analysis. The assay is classed as functional. Conditions: Homo sapiens. An outline of the steps: as §2
For assay [9], the system named is HDF. Description: Antiphotoaging activity in HDF assessed as protection against 6 J/cm'2 UVA-induced reduction of TIMP-1 mRNA expression treated 4 hrs before UVA irradiation by quantitative RT-PCR analysis. The assay is classed as functional. Conditions: Homo sapiens. An outline of the steps:
as §2

Assay [10] has as its system HDF. Description: Antiphotoaging activity in HDF assessed as protection against 6 J/cm'2 UVA-induced reduction of cell proliferation treated 2 to 4 hrs before UVA irradiation measured after 24 hrs by MTT assay. The assay is classed as functional. The note with it: Homo sapiens. An outline of the steps: as §3
Assay [11] has as its system HDF. Description: Antiphotoaging activity in HDF assessed as protection against 6 J/cm'2 UVA-induced reduction of fibronectin mRNA expression treated 4 hrs before UVA irradiation by quantitative RT-PCR analysis. Type of assay: functional. Conditions: Homo sapiens. An outline of the steps: as §2
Assay [12] concerns HDF. Description: Effect on mitochondrial membrane potential in HDF at 5 uM after 4 hrs using DiOC6 staining by flow cytometry. Type of assay: functional. Conditions: Homo sapiens. An outline of the steps:
(§4)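 Normal fibroblasts (passages 5–10) pretreated 4 h at 5 μM or at various concentrations, then 6 J/cm2 UVA given in PBS (365 nm lamp, 4.762 mW/cm2) or sham-irradiated. Cells trypsinized, pelleted, stained with DiOC6 30 min at room temperature, washed, resuspended in PBS. Read at once by flow cytometry, FL-1 530/30 nm. Three independent experiments.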

In assay [13] the test system is HDF. Description: Effect on fibronectin mRNA expression in HDF by quantitative RT-PCR analysis. Type of assay: functional. The note with it: Homo sapiens. An outline of the steps: as §2
The subject of assay [14] is HDF. Description: Antiphotoaging activity in HDF assessed as increase of 6 J/cm'2 UVA-induced mitochondrial membrane potential treated 4 hrs before UVA irradiation using DiOC6 staining by flow cytometry. The assay is classed as functional. Conditions: Homo sapiens. An outline of the steps:
as §4

Assay [15] concerns HDF. Description: Effect on ROS production in HDF at 5 uM after 4 hrs using DCFH-DA staining by flow cytometry. The assay is classed as functional. Conditions: Homo sapiens. An outline of the steps: as §1
Assay [16] has as its system HDF. Description: Effect on procollagen 1 type 1 mRNA expression in HDF by quantitative RT-PCR analysis. Type of assay: functional. The note with it: Homo sapiens. An outline of the steps: as §2
The subject of assay [17] is HDF. As to the kind of experiment: Antiphotoaging activity in HDF assessed as reduction of 6 J/cm'2 UVA-induced senescence-associated-beta-gal positive cells treated 4 hrs before UVA irradiation using 5-bromo-4-chloro-3-indoyl-beta-galactoside staining by microscopic analysis. Type of assay: functional. The note with it: Homo sapiens.
For assay [18], the system named is HDF. As to the kind of experiment: Effect on COL1alpha1 mRNA expression in HDF by quantitative RT-PCR analysis. Type of assay: functional. Conditions: Homo sapiens. An outline of the steps: as §2
The species entered for a further assay is Mus musculus. As to the kind of experiment: Antiphotoaging activity in ICR mouse assessed as reduction of 3 J/cm'2 UVA-induced epidermal hypertrophy at 0.5 gram per square in dorsal skin immediately after UVA irradiation 3 times a week for up to 12 weeks. The assay is classed as functional, organism-based. An outline of the steps: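 Female ICR mice, six weeks old, n = 4 per group, dorsal skin shaved. Given 3 J/cm2 UVA (4.762 mW/cm2), then 0.1% emulsion (Tefose 63 base) applied topically at 0.5 g per square right after irradiation. Done three times weekly for up to 12 weeks (total 108 J/cm2). Skin taken after final irradiation for histology.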

The subject of assay [19] is HDF. Description: Antiphotoaging activity in HDF assessed as protection against 6 J/cm'2 UVA-induced reduction of COL1alpha1 mRNA expression treated 4 hrs before UVA irradiation by quantitative RT-PCR analysis. The assay is classed as functional. The note with it: Homo sapiens. An outline of the steps: as §2
Assay [20] concerns HDF. As to the kind of experiment: Antiphotoaging activity in HDF assessed as protection against 6 J/cm'2 UVA-induced reduction of elastin mRNA expression treated 4 hrs before UVA irradiation by quantitative RT-PCR analysis. The note with it: Homo sapiens. The assay is classed as functional. An outline of the steps:
as §2

For assay [21], the system named is HDF. Description: Antiphotoaging activity in HDF assessed as protection against 6 J/cm'2 UVA-induced increase of MMP-1 protein expression treated 4 hrs before UVA irradiation by Western blot analysis. Type of assay: functional. The note with it: Homo sapiens. An outline of the steps: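 Fibroblasts pretreated with 5 μM, then given 6 J/cm2 UVA. Lysed in ice-cold RIPA with protease and phosphatase inhibitors; protein measured by Bradford. Immunoblot with rabbit monoclonal anti-MMP-1, actin as loading control. HRP secondary, chemiluminescence detection, densitometry. Three independent experiments.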
(In general: A western blot detects proteins with antibodies after separation by electrophoresis.)

In assay [22] the test system is HDF. As to the kind of experiment: Antiphotoaging activity in HDF assessed as protection against 6 J/cm'2 UVA-induced reduction of ATP level at 5 uM treated 4 hrs before UVA irradiation by bioluminescent assay. The assay is classed as functional. Conditions: Homo sapiens. An outline of the steps:
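Fibroblasts exposed 4 h to compound at 5 μM, then irradiated with 6 J/cm2 UVA in PBS. Cells lysed at once and debris spun off. Supernatant ATP measured by luciferin–luciferase bioluminescence. Expressed as percent of unirradiated, untreated control. Three independent experiments.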

For assay [23], the system named is HDF. As to the kind of experiment: Antiphotoaging activity in HDF assessed as protection against 6 J/cm'2 UVA-induced reduction of procollagen 1 type 1 mRNA expression treated 4 hrs before UVA irradiation by quantitative RT-PCR analysis. The note with it: Homo sapiens. Type of assay: functional. An outline of the steps:
as §2

Calls of active or inactive are those of the source. The calls are words filed in the database; no cut-off is given here.

Viability and Activity data for 25 compounds are collected here from ChEMBL document CHEMBL2396654, “Discovery, synthetic methodology, and biological evaluation for antiphotoaging activity of bicyclic[1,2,3]triazoles: in vitro and in vivo studies” (2013).

Regarding `O=[N+]([O-])c1cccc(-c2nnn3c2CCCC3)c1`, the viability at 5 µM in assay [1] was 62%.

As to `c1ccc(-c2nnn3c2CCCC3)cc1`, the viability at 5 µM in [1] turned out to be 57%.

In the case of `c1ccc(-c2nnn3c2CCC3)cc1`, in assay [1], the viability at 5 µM came out at 61.1%.

With `O=[N+]([O-])c1cccc(C#Cc2nnn3c2CCC3)c1`, the viability at 5 µM in [1] worked out at 88.2%.

For `COc1ccc(C#Cc2nnn3c2CCC3)cc1`, the viability at 5 µM in [1] was 73.2%.

Take `Nc1ccccc1-c1nnn2c1CCCC2`: the viability at 5 µM in assay [1] was found to be 61%.

Consider `CCc1ccc(C#Cc2nnn3c2CCC3)cc1`, for which the viability at 5 µM in assay [1] stood at 80.7%.

On to `COc1cccc(-c2nnn3c2CCCC3)c1`, for which the viability at 5 µM in [1] worked out at 63.7%.

`Nc1ccccc1C#Cc1nnn2c1CCC2`: in [1], the viability at 5 µM turned out to be 71.2%.

Regarding `O=[N+]([O-])c1ccc(-c2nnn3c2CCC3)cc1`, the viability at 5 µM in assay [1] was found to be 70%.

`O=[N+]([O-])c1cccc(-c2nnn3c2CCC3)c1`: the viability at 5 µM in assay [1] is 52.8%.

On to `COc1ccc(C#Cc2nnn3c2CCCC3)cc1`, for which the viability at 5 µM in assay [1] was determined as 73%.

Consider `COc1ccc(-c2nnn3c2CCC3)cc1`, for which, in assay [1], the viability at 5 µM stood at 70.3%.

As for `O=[N+]([O-])c1ccc(C#Cc2nnn3c2CCC3)cc1`, the viability at 5 µM in assay [1] came out at 84.1%.

As to `O=[N+]([O-])c1cccc(C#Cc2nnn3c2CCCC3)c1`, the viability at 5 µM in [1] is 71.3%.

Turning to `Fc1ccccc1C#Cc1nnn2c1CCCC2`, the viability at 5 µM in assay [1] amounted to 78.9%.

For `COc1cccc(-c2nnn3c2CCC3)c1`, in [1], the viability at 5 µM is 58%.

As for `COc1cccc(C#Cc2nnn3c2CCC3)c1`, the Activity result in the assay on HDF [2] is “Dose-dependent effect”; in the assay on HDF [7], “tde”; in the assay on HDF [10], “Dose-dependent effect”; in the assay on HDF [14], “Dose-dependent effect”. Further, the outcome in the assay with HDF [3], in the assay with HDF [4], in the assay on HDF [5], in the assay with HDF [6], in the assay with HDF [12] and in the assay on HDF [13] was inactive. For the same compound, the result in the assay on HDF [15], in the assay with HDF [16] and in the assay with HDF [18] was inactive. The outcome in the assay on HDF [8], with HDF [9], in the assay with HDF [11], in the assay on HDF [17], in the assay listed under Mus musculus and in the assay on HDF [19] was Active. For the same compound, the result with HDF [20], in the assay with HDF [21], in the assay on HDF [22] and in the assay with HDF [23] was Active. Moreover, the viability at 5 µM in [1] was 95.3%.

Consider `C(#Cc1nnn2c1CCCC2)c1ccccc1`, for which, in [1], the viability at 5 µM worked out at 68.7%.

For the compound `COc1ccc(-c2nnn3c2CCCC3)cc1`, the viability at 5 µM in [1] was 54%.

As to `Fc1ccccc1C#Cc1nnn2c1CCC2`, in assay [1], the viability at 5 µM was determined as 75.2%.

In the case of `COc1cccc(C#Cc2nnn3c2CCCC3)c1`, in assay [1], the viability at 5 µM came to 61.9%.

Regarding `C(#Cc1nnn2c1CCC2)c1ccccc1`, in [1], the viability at 5 µM came out at 62.7%.

Consider `CCc1ccc(C#Cc2nnn3c2CCCC3)cc1`, for which the viability at 5 µM in assay [1] was determined as 55.7%.

As for `O=[N+]([O-])c1ccc(-c2nnn3c2CCCC3)cc1`, the viability at 5 µM in [1] came to 52%.
